Results: ChEMBL document CHEMBL2146441, “2,6-Disubstituted imidazo[2,1-b][1,3,4]thiadiazoles: search for anticancer agents” (2012)

Experiments:
Format in all cases: functional
SK-OV-3 = assay: Cytotoxicity against human SKOV3 cells assessed as cell growth at 10^-4 M after 48 hrs by SRB assay; conditions: SK-OV-3, 48 h, read-out: Activity
OVCAR-8 = assay: Cytotoxicity against human OVCAR8 cells assessed as cell growth at 10^-5 M after 48 hrs by SRB assay; conditions: OVCAR-8, 48 h, read-out: Activity
MDA-MB-435 [1] = assay: Cytotoxicity against human MDA-MB-435 cells assessed as cell growth at 10^-8 M after 48 hrs by SRB assay; conditions: MDA-MB-435, 48 h, read-out: Activity
SK-MEL-2 [2] = assay: Growth inhibition of human SK-MEL-2 cells after 48 hrs by SRB assay; conditions: SK-MEL-2, 48 h; for CC50: read-out: LC50 (the source's name)
Method in brief: (§1)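 Adherent NCI-60 lines grown in RPMI 1640 with 5% FBS, seeded at 5000–40,000 cells/well, and preincubated 24 h at 37 °C, 5% CO2. Compound, stocked in DMSO, given either once at 10^-5 M or at five 10-fold dilutions for 48 h. Cells fixed with cold TCA (final 10%), stained with 0.4% SRB, and read at 515 nm. GI50 taken as 50% reduction in net protein increase versus time-zero and control plates.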

UO-31 = assay: Cytotoxicity against human UO31 cells assessed as cell growth at 10^-6 M after 48 hrs by SRB assay; conditions: UO-31, 48 h, read-out: Activity
T47D = assay: Cytotoxicity against human T47D cells assessed as cell growth at 10^-6 M after 48 hrs by SRB assay; conditions: read-out: Activity
SF-539 = assay: Cytotoxicity against human SF539 cells assessed as cell growth at 10^-6 M after 48 hrs by SRB assay; conditions: SF-539, 48 h, read-out: Activity
NCI-H322M = assay: Cytotoxicity against human NCI-H322M cells assessed as cell growth at 10^-5 M after 48 hrs by SRB assay; conditions: read-out: Activity
SR = assay: Growth inhibition of human SR cells after 48 hrs by SRB assay
SW-620 = assay: Cytotoxicity against human SW620 cells assessed as cell growth at 10^-8 M after 48 hrs by SRB assay; conditions: SW-620, 48 h, read-out: Activity
SN12C = assay: Cytotoxicity against human SN12C cells assessed as cell growth at 10^-4 M after 48 hrs by SRB assay; conditions: read-out: Activity
LOX IMVI = assay: Cytotoxicity against human LOXIMVI cells assessed as cell growth at 10^-7 M after 48 hrs by SRB assay; conditions: read-out: Activity
M14 = assay: Cytotoxicity against human M14 cells assessed as cell growth at 10^-5 M after 48 hrs by SRB assay; conditions: M14, 48 h, read-out: Activity
TK-10 = assay: Cytotoxicity against human TK10 cells assessed as cell growth at 10^-4 M after 48 hrs by SRB assay; conditions: TK-10, 48 h, read-out: Activity
HCT-15 = assay: Growth inhibition of human HCT15 cells after 48 hrs by SRB assay; conditions: HCT-15, 48 h; for CC50: read-out: LC50 (the source's name); method in brief: as §1
HOP-62 = assay: Cytotoxicity against human HOP62 cells assessed as cell growth at 10^-8 M after 48 hrs by SRB assay; conditions: HOP-62, 48 h, read-out: Activity
Method in brief: (§2)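 NCI-60 five-dose screen. Cells were grown in RPMI 1640 with 5% FBS and seeded at 5000–40,000 cells/well according to doubling time. They were pre-incubated 24 h at 37 °C in 5% CO₂, and time-zero (Tz) plates were TCA-fixed at drug addition. Five 10-fold dilutions of DMSO stock were applied for 48 h. Read-out was SRB staining, 515 nm absorbance, with percent growth calculated versus Tz and untreated control.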

MDA-MB-468 = assay: Cytotoxicity against human MDA-MB-468 cells assessed as cell growth at 10^-8 M after 48 hrs by SRB assay; conditions: MDA-MB-468, 48 h, read-out: Activity
MDA-MB-435 [3] = assay: Cytotoxicity against human MDA-MB-435 cells assessed as cell growth at 10^-4 M after 48 hrs by SRB assay; conditions: MDA-MB-435, 48 h, read-out: Activity
RXF 393 = assay: Cytotoxicity against human RXF393 cells assessed as cell growth at 10^-7 M after 48 hrs by SRB assay; conditions: RXF 393, 48 h, read-out: Activity
CAKI-1 = assay: Growth inhibition of human Caki1 cells after 48 hrs by SRB assay; conditions: CAKI-1, 48 h
Method in brief: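 Same 48 h NCI-60 five-dose SRB protocol. Adherent lines were fixed with cold TCA at 10% final; suspension lines such as CCRF-CEM were fixed with 16% final TCA. Stain was 0.4% SRB in 1% acetic acid for 10 min, solubilized in 10 mM Tris base and read at 515 nm. GI50 came from log concentration–growth curves, solving [(Ti−Tz)/(C−Tz)]×100 = 50.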

NCI-H460 = assay: Cytotoxicity against human NCI-H460 cells assessed as cell growth at 10^-6 M after 48 hrs by SRB assay; conditions: NCI-H460, 48 h, read-out: Activity
EKVX = assay: Cytotoxicity against human EKVX cells assessed as cell growth at 10^-8 M after 48 hrs by SRB assay; conditions: read-out: Activity
Method in brief: (§3)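 NCI-60 screen: lines kept in RPMI 1640 with 5% FBS, seeded at 5000–40,000 cells/well by doubling time, preincubated 24 h at 37 °C in 5% CO2. Time-zero plates TCA-fixed at drug addition. DMSO stocks diluted in medium, 48 h exposure. Fixation in cold TCA (final 10% adherent, 16% suspension), 0.4% SRB stain, solubilised in 10 mM Tris base, A515. Percent growth computed against control and time-zero.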

SNB-75 = assay: Cytotoxicity against human SNB75 cells assessed as cell growth at 10^-7 M after 48 hrs by SRB assay; conditions: SNB-75, 48 h, read-out: Activity
CCRF-CEM = assay: Cytotoxicity against human CCRF-CEM cells assessed as cell growth at 10^-7 M after 48 hrs by SRB assay; conditions: read-out: Activity; method in brief: as §3
SK-MEL-2 [4] = assay: Cytotoxicity against human SK-MEL-2 cells assessed as cell growth at 10^-5 M after 48 hrs by SRB assay; conditions: SK-MEL-2, 48 h, read-out: Activity
[5] = Cytotoxicity against human NCI-ADR-RES cells assessed as cell growth at 10^-5 M after 48 hrs by SRB assay; conditions: read-out: Activity
BT-549 = assay: Cytotoxicity against human BT549 cells assessed as cell growth at 10^-4 M after 48 hrs by SRB assay; conditions: BT-549, 48 h, read-out: Activity; method in brief: as §3
HCT-116 = assay: Cytotoxicity against human HCT116 cells assessed as cell growth at 10^-7 M after 48 hrs by SRB assay; conditions: HCT-116, 48 h, read-out: Activity; method in brief: as §2

SMILES	growth at 100 µM (SK-OV-3) [%]	growth at 10 µM (OVCAR-8) [%]	growth at 0.01 µM (MDA-MB-435 [1]) [%]	GI50 (SK-MEL-2 [2]) [µM]	TGI (SK-MEL-2 [2]) [µM]	CC50 (SK-MEL-2 [2]) [µM]	growth at 1 µM (UO-31) [%]	growth at 1 µM (T47D) [%]	growth at 1 µM (SF-539) [%]	growth at 10 µM (NCI-H322M) [%]	GI50 (SR) [µM]	LC50 (SR) [µM]	TGI (SR) [µM]	growth at 0.01 µM (SW-620) [%]	growth at 100 µM (SN12C) [%]	growth at 0.1 µM (LOX IMVI) [%]	growth at 10 µM (M14) [%]	growth at 100 µM (TK-10) [%]	GI50 (HCT-15) [µM]	TGI (HCT-15) [µM]	further results
COc1ccc(-c2nn3cc(-c4ccc(O)cc4O)nc3s2)cc1	-50	7	97	2.85	14.2	> 100	68	71	97	23	2.17	> 100	14	97	2	94	17	-21	5.13	> 100	CC50 (HCT-15): > 100 µM; growth at 0.01 µM (HOP-62): 95%; growth at 0.01 µM (MDA-MB-468): 96%; growth at 100 µM (MDA-MB-435 [3]): -38%; growth at 0.1 µM (RXF 393): 104%; GI50 (CAKI-1): 2.07 µM; LC50 (50% lethal concentration) (CAKI-1): > 100 µM; TGI (CAKI-1): 28.9 µM; growth at 1 µM (NCI-H460): 75%; growth at 0.01 µM (EKVX): 103%; growth at 0.1 µM (SNB-75): 68%; growth at 0.1 µM (CCRF-CEM): 92%; growth at 10 µM (SK-MEL-2 [4]): 9%; growth at 10 µM [5]: 15%; growth at 100 µM (BT-549): -15%; growth at 0.1 µM (HCT-116): 93%
COc1ccc(-c2nn3cc(-c4cccc(N)c4)nc3s2)cc1	-68	31	95	5.35	31.9	> 100	60	57	91	44	3.27	> 100	> 100	95	4	92	34	-30	5.26	> 100	CC50 (HCT-15): > 100 µM; growth at 0.01 µM (HOP-62): 97%; growth at 0.01 µM (MDA-MB-468): 94%; growth at 100 µM (MDA-MB-435 [3]): -53%; growth at 0.1 µM (RXF 393): 85%; GI50 (CAKI-1): 0.743 µM; LC50 (50% lethal concentration) (CAKI-1): > 100 µM; TGI (CAKI-1): 10.9 µM; growth at 1 µM (NCI-H460): 76%; growth at 0.01 µM (EKVX): 81%; growth at 0.1 µM (SNB-75): 74%; growth at 0.1 µM (CCRF-CEM): 89%; growth at 10 µM (SK-MEL-2 [4]): 39%; growth at 10 µM [5]: 31%; growth at 100 µM (BT-549): -25%; growth at 0.1 µM (HCT-116): 99%
